Our source for the IC50, relative potency and inhibition values is ChEMBL document CHEMBL2202999, “Synthesis of bivalent lactosides and their activity as sensors for differences between lectins in inter- and intrafamily comparisons” (Bioorg Med Chem Lett, 2012).

Broadly, the pIC50 is −log10 of the IC50, conventionally taken in molar units. Lower therefore signals a high IC50. The term inhibition denotes the change of the read-out against control, counted positive when it falls. A higher inhibition goes with a response far below the control.

The nature of assay [1]: Inhibition of binding of biotinylated chicken galectin-2 to surface immobilized asialofetuin by solid phase assay. Also on record: species or system Gallus gallus. An outline of the steps:
(§1)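 Asialofetuin was adsorbed to microtiter wells at a constant coating amount, and its N-glycans served as ligand. Biotinylated lectin at a lectin-specific concentration was added with inhibitor. IC50 (mM) was normalized to lactose, and potency was expressed relative to free lactose. Assays were run in triplicate across up to five independent series.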

A short description of assay [2]: Inhibition of binding of biotinylated chicken galectin-8N to surface immobilized asialofetuin by solid phase assay. The arrangement: species or system Gallus gallus. An outline of the steps:
as §1

The nature of assay [3]: Inhibition of binding of biotinylated Erythrina crista-galli agglutinin to surface immobilized asialofetuin by solid phase assay relative to free lactose. An outline of the steps:
as §1

Assay [4] in a line: Inhibition of binding of biotinylated chicken galectin-1A to surface immobilized asialofetuin by solid phase assay relative to free lactose. The arrangement: species or system Gallus gallus. The gist of the method: as §1
A short description of assay [5]: Inhibition of binding of biotinylated chicken galectin-1A to surface immobilized asialofetuin by solid phase assay. The arrangement: species or system Gallus gallus. The gist of the method:
as §1

Assay [6] is described as follows: Inhibition of binding of biotinylated chicken galectin-8S to surface immobilized asialofetuin by solid phase assay relative to free lactose. The arrangement: species or system Gallus gallus. The gist of the method:
as §1

Assay [7] in a line: Inhibition of binding of biotinylated chicken galectin-8L to surface immobilized asialofetuin by solid phase assay relative to free lactose. The arrangement: species or system Gallus gallus. An outline of the steps:
(§2)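 Asialofetuin was adsorbed to microtiter wells at a constant coating amount, and its N-glycans served as ligand. Biotinylated lectin at a lectin-specific concentration was added with inhibitor. Assays were run in triplicate across up to five independent series.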

Assay [8] has as its target T1, Galectin-3 (Gallus gallus, UniProt A4GTP0).
T1 sequence (A4GTP0 whole entry): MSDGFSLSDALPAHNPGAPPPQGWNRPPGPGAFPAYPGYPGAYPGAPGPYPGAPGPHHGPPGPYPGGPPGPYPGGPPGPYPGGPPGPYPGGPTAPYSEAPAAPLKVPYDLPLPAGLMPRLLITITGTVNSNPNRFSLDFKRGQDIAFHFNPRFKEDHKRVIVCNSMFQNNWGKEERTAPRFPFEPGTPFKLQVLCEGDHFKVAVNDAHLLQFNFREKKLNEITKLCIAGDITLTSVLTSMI
As to the kind of experiment: Inhibition of binding of biotinylated truncated chicken galectin-3 to surface immobilized asialofetuin by solid phase assay relative to free lactose. The gist of the method: as §2

Assay [9] deals with T1, Galectin-3. As to the kind of experiment: Inhibition of binding of biotinylated truncated chicken galectin-3 to surface immobilized asialofetuin by solid phase assay. The gist of the method:
as §2

In assay [10] the target is T1, Galectin-3. As to the kind of experiment: Inhibition of binding of biotinylated chicken galectin-3 to surface immobilized asialofetuin by solid phase assay. The gist of the method:
as §2

Assay [11] in a line: Inhibition of binding of biotinylated chicken galectin-8L to surface immobilized asialofetuin by solid phase assay. Also on record: species or system Gallus gallus. An outline of the steps:
as §1

Assay [12] is described as follows: Inhibition of binding of biotinylated Viscum album agglutinin to surface immobilized asialofetuin by solid phase assay relative to free lactose. An outline of the steps:
as §2

For assay [13], the target named is T2, Galectin-3 (Gallus gallus) (UniProt A4GTP0).
T2 sequence (whole entry): T1 sequence (A4GTP0 whole entry)
The experiment in a line: (§3) Inhibition of binding of biotinylated truncated chicken galectin-3 to CHO cells at 2 mM by cytofluorometry. The assay is classed as cell-based. An outline of the steps: (§4)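 Labeled lectin, with or without inhibitor, was incubated with aliquots of cell suspensions from the same passage: human SW480 colon adenocarcinoma cells for Erythrina agglutinin, CHO cells for the galectins. Binding was quantified by cytofluorometry as % positive cells and mean fluorescence intensity. Readings were normalized between a lectin-only control (100%) and a no-lectin background (0%). Runs were done in triplicate across at least three independent series.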

Assay [14] can be described thus: Inhibition of binding of biotinylated Viscum album agglutinin to surface immobilized asialofetuin by solid phase assay. The gist of the method: as §1
The target in assay [15] is T3, Beta-galactoside-binding lectin (Gallus gallus, UniProt P07583).
T3 sequence (P07583 whole entry): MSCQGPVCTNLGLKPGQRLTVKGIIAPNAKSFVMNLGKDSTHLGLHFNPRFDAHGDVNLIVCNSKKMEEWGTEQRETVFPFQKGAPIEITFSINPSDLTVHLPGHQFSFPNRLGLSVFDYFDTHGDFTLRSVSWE
The experiment in a line: Inhibition of binding of biotinylated chicken galectin-1B to surface immobilized asialofetuin by solid phase assay relative to free lactose. The gist of the method: as §1

Assay [16] can be described thus: Inhibition of binding of biotinylated Erythrina crista-galli agglutinin to surface immobilized asialofetuin by solid phase assay. The gist of the method: as §2
Assay [17] concerns the target T3, Beta-galactoside-binding lectin. The experiment in a line: Inhibition of binding of biotinylated chicken galectin-1B to surface immobilized asialofetuin by solid phase assay. The gist of the method:
as §1

The target of assay [18] is T1, Galectin-3. As to the kind of experiment: Inhibition of binding of biotinylated chicken galectin-3 to surface immobilized asialofetuin by solid phase assay relative to free lactose. The gist of the method:
as §1

Assay [19] in a line: Inhibition of binding of biotinylated chicken galectin-8S to surface immobilized asialofetuin by solid phase assay. The arrangement: species or system Gallus gallus. The gist of the method: as §1
Assay [20] can be described thus: Inhibition of binding of biotinylated chicken galectin-2 to surface immobilized asialofetuin by solid phase assay relative to free lactose. The arrangement: species or system Gallus gallus. The gist of the method:
as §1

The subject of a further assay is SW480. As to the kind of experiment: Inhibition of binding of biotinylated Erythrina crista-galli agglutinin to SW480 cells at 0.2 mM by cytofluorometry. The assay is classed as cell-based. An outline of the steps: as §4
The target in assay [21] is T2, Galectin-3 (Gallus gallus). The following applies: CHO, 0.25 mM.
The subject of a further assay is CHO. The experiment in a line: Inhibition of binding of biotinylated chicken galectin-8S to CHO cells at 1 mM by cytofluorometry. The assay is classed as cell-based. As to conditions: Gallus gallus. An outline of the steps:
as §4

A short description of assay [22]: Inhibition of binding of biotinylated chicken galectin-8N to surface immobilized asialofetuin by solid phase assay relative to free lactose. The arrangement: species or system Gallus gallus. The gist of the method:
as §1

Assay [23] deals with T2, Galectin-3 (Gallus gallus). The experiment in a line: (§5) Inhibition of binding of biotinylated chicken galectin-3 to CHO cells at 1 mM by cytofluorometry. The assay is classed as cell-based. An outline of the steps: as §4
The target in assay [24] is Galectin-3 (Gallus gallus) (UniProt A4GTP0). The description is as §3. The assay is classed as cell-based. An outline of the steps:
as §4
The source holds these as a separate data set.

The target is the same in assay [25]. Described as §5. The assay is classed as cell-based. The gist of the method:
as §4
This is another data set of the same source.

pIC50: −log10 of the molar value.

Turning to `OC[C@H]1O[C@@H](O[C@H]2[C@H](O)[C@@H](O)[C@H](n3cc(-c4ccc(-c5cn([C@@H]6O[C@H](CO)[C@@H](O[C@@H]7O[C@H](CO)[C@H](O)[C@H](O)[C@H]7O)[C@H](O)[C@H]6O)nn5)cc4)nn3)O[C@@H]2CO)[C@H](O)[C@@H](O)[C@H]1O`, the pIC50 is 2.92 in [1]; 3.30 in assay [2]; 3.66 in assay [5]; 2.59 in assay [6]; 2.55 in assay [7]; 2.82 at Galectin-3 [8]. Also, the pIC50 is 2.51 on Galectin-3 [9]; 4.15 at Galectin-3 [10]; 2.74 in [11]; 3.89 in assay [14]; 3.22 in assay [16]; 2.82 in assay [17]. The same compound gave a pIC50 in assay [19] of 3.15. For the same compound, the relative potency in assay [3] came to 1.8; in [4] it was 2.3; in assay [12], 4.6; in assay [15], 2.7; on Galectin-3 [18], 15.7; in assay [20], 5. Moreover, the relative potency in [22] turned out to be 3.2. The inhibition was 44% in assay [13], 85% in the assay with SW480, 39% in [21] and 34% in the assay with CHO.
In the case of “LACTOSE, ANHYDROUS [listing 1 of 2 here]”, the pIC50 in assay [1] was 2.22; in assay [2], 2.80; in assay [5], 3.30; in assay [11] it was 2.30; in assay [14], 3.22; in assay [19], 2.74.
Take `O=C(/C=C/C(=O)N[C@@H]1O[C@H](CO)[C@@H](O[C@@H]2O[C@H](CO)[C@H](O)[C@H](O)[C@H]2O)[C@H](O)[C@H]1O)N[C@@H]1O[C@H](CO)[C@@H](O[C@@H]2O[C@H](CO)[C@H](O)[C@H](O)[C@H]2O)[C@H](O)[C@H]1O`: the pIC50 in [1] was 2.85; in [2] it was 3.10; in assay [5] it was 3.44; in assay [6], 3.15; on Galectin-3 [9], 2.38; on Galectin-3 [10] it was 3.22. Besides, the pIC50 in assay [11] is 2.35; in [14], 3.26; in assay [16], 2.92; in [17], 2.89; in [19] it was 2.60. The inhibition in assay [13] worked out at 47%; in assay [23], 45%; with SW480, 89%; with CHO, 70%.
In the case of “LACTOSE, ANHYDROUS [listing 2 of 2 here]”, the inhibition stood at 67% in [24], 75% in [25], 86% with SW480 and 39% with CHO.
Turning to `C=CC[C@@H]1O[C@@H](C(=O)NCc2ccc(CNC(=O)[C@H]3O[C@H](CC=C)[C@H](OCc4ccccc4)[C@@H](OCc4ccccc4)[C@@H]3OCc3cn([C@@H]4O[C@H](CO)[C@@H](O[C@@H]5O[C@H](CO)[C@H](O)[C@H](O)[C@H]5O)[C@H](O)[C@H]4O)nn3)cc2)[C@H](OCc2cn([C@@H]3O[C@H](CO)[C@@H](O[C@@H]4O[C@H](CO)[C@H](O)[C@H](O)[C@H]4O)[C@H](O)[C@H]3O)nn2)[C@@H](OCc2ccccc2)[C@@H]1OCc1ccccc1`, the pIC50 was 3.19 in [1]; 3.40 in [2]; 2.85 in [5]; 3.22 in assay [6]; 2.68 in [7]; 3.05 at Galectin-3 [8]. Also, the pIC50 at Galectin-3 [9] was 2.30; on Galectin-3 [10], 4.85; in assay [11] it was 2.62; in [14], 2.89; in assay [16], 2.89; in assay [17] it was 3.34. In addition, the pIC50 in assay [19] is 2.52. The relative potency in assay [3] came out at 0.8; in [4], 0.5; in [12], 0.5; in [15], 8.7; on Galectin-3 [18] it was 78.6; in assay [20], 9.2. Moreover, in assay [22], the relative potency was found to be 4.
As for `O=C1NCc2ccc(cc2)CNC(=O)[C@@H]2O[C@@H](C/C=C/C[C@H]3O[C@H]1[C@@H](OCc1cn([C@@H]4O[C@H](CO)[C@@H](O[C@@H]5O[C@H](CO)[C@H](O)[C@H](O)[C@H]5O)[C@H](O)[C@H]4O)nn1)[C@H](OCc1ccccc1)[C@H]3OCc1ccccc1)[C@@H](OCc1ccccc1)[C@H](OCc1ccccc1)[C@H]2OCc1cn([C@@H]2O[C@H](CO)[C@@H](O[C@@H]3O[C@H](CO)[C@H](O)[C@H](O)[C@H]3O)[C@H](O)[C@H]2O)nn1`, the pIC50 was 3.15 in assay [1]; 3.52 in assay [2]; 2.80 in [5]; 2.35 in [6]; 2.08 in assay [7]; 3.10 on Galectin-3 [8]. Moreover, the negative-log IC50 (pIC50) at Galectin-3 [9] was 2.28; on Galectin-3 [10], 4.10; in assay [11], 3.22; in [14], 3.62; in [16] it was 3.10; in assay [17], 3.22. Besides, the pIC50 in [19] is 3.40. Further, the relative potency amounted to 1.4 in [3]; 0.3 in [4]; 2.5 in assay [12]; 6.7 in assay [15]; 13.8 on Galectin-3 [18]; 8.6 in [20]. The compound further yielded a relative potency in assay [22] of 5.3. In the assay with SW480, this compound registered an inhibition of 88%.
